Test results reported in ChEMBL document CHEMBL1149056, “Bioactive annonaceous acetogenins from the bark of Xylopia aromatica” (J Nat Prod, 1994).
Values after ≈ are worked out from the molar mass of the structure shown.

How the values were obtained:
[1] = tested on: MCF7; test: Cytotoxicity against human MCF7 cells after 7 days; type: functional; conditions: for EC50: Homo sapiens, MCF7, 168 h, read-out: ED50 (the source's name)
Procedure, shortened: (§1)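 Human solid tumor cell lines A-549 (lung carcinoma), MCF-7 (breast carcinoma) and HT-29 (colon adenocarcinoma) tested in seven-day cytotoxicity assays run at a cancer center cell culture laboratory, with adriamycin as positive control.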

[2] = tested on: HT-29; test: Cytotoxicity against human HT-29 cells after 7 days; type: functional; conditions: for EC50: Homo sapiens, HT-29, 168 h, read-out: ED50 (the source's name); procedure, shortened: as §1
[3] = tested on: A549; test: Cytotoxicity against human A549 cells after 7 days; type: functional; conditions: for EC50: Homo sapiens, A549, 168 h, read-out: ED50 (the source's name); procedure, shortened: as §1
[4] = Toxicity against brine shrimp larvae; type: organism-based; conditions: artemia, in vivo

Compound | EC50 [1] [µg/mL] | EC50 [2] [µg/mL] | EC50 [3] [µg/mL] | ED50 [1] | ED50 [3] | LC50 [4] [µg/mL] | ED50 [2]
COc1cccc2c1C(=O)c1c(O)c3c(c(O)c1C2=O)C[C@@](O)(C(=O)CO)C[C@@H]3O[C@H]1C[C@H](N)[C@H](O)[C@H](C)O1 [DOXORUBICIN] | 0.0228 (≈ 0.0419 µM) | 0.00279 (≈ 0.00513 µM) | 0.0011 (≈ 0.00202 µM) |  |  |  | 
CCCCCCCCCCCCCC[C@@H](O)[C@H]1CC[C@H]([C@H](O)CCCCC(O)CCCCC[C@@H](O)CC2=C[C@H](C)OC2=O)O1 (some centres undefined) [XYLOMATICIN] |  | 0.304 (≈ 0.486 µM) |  | 1.47 ×10⁻⁶ ug/ml | 1.54 ×10⁻⁴ ug/ml | 0.11 (≈ 0.176 µM) | 
CCCCCCCCCCCC[C@@H](O)[C@H]1CC[C@H]([C@H](O)CCCC[C@H](O)CCCCC[C@@H](O)CC2=CC(C)OC2=O)O1 (some centres undefined) [ANNONACIN] | 0.0024 (≈ 0.00402 µM) |  |  |  | <1 ×10⁻⁷ ug/ml | 0.23 (≈ 0.385 µM) | <1 ×10⁻⁷ ug/ml
CCCCCCCCCCCC[C@@H](O)[C@H]1CC[C@H]([C@H](O)CCCCCCC(O)CCC[C@@H](O)CC2=C[C@H](C)OC2=O)O1 (some centres undefined) [XYLOPIANIN] | 18.5 (≈ 30.9 µM) | 6.63 (≈ 11.1 µM) | 0.0426 (≈ 0.0714 µM) |  |  | 0.33 (≈ 0.553 µM) | 
CCCCCCCCCCCC[C@H](O)[C@@H]1CC[C@@H]([C@@H](O)CCCCCCC(O)CCCCC[C@@H](O)CC2=C[C@H](C)OC2=O)O1 (some centres undefined) [ANNOMONTACIN] | 0.165 (≈ 0.264 µM) | 0.00258 (≈ 0.00413 µM) | 0.00772 (≈ 0.0124 µM) |  |  |  | 
CCCCCCCCCCCCCC[C@@H](O)[C@H]1CC[C@H]([C@H](O)CCCCCCC(O)CCC[C@@H](O)CC2=C[C@H](C)OC2=O)O1 (some centres undefined) [XYLOPIACIN] |  | 0.111 (≈ 0.178 µM) |  | 1.39 ×10⁻⁷ ug/ml | 1.36 ×10⁻⁶ ug/ml | 0.49 (≈ 0.784 µM) | 
CCCCCCCCCCCCCC[C@@H](O)[C@H](O)CC[C@H](O)[C@@H]1CC[C@@H](CCCCC[C@@H](O)CC2=C[C@H](C)OC2=O)O1 [GIGANTETROCIN A] | 0.63 (≈ 1.06 µM) |  | 0.25 (≈ 0.419 µM) |  |  | 1.4 (≈ 2.35 µM) | 4.1 ×10⁻⁵ ug/ml
CCCCCCCCCCCCCCC(O)C(O)CC[C@H](O)[C@H]1CC[C@H](CCCCC[C@@H](O)CC2=C[C@H](C)OC2=O)O1 (some centres undefined) [GIGANTETRONENIN] | 0.603 (≈ 1.01 µM) | 0.0537 (≈ 0.09 µM) | 0.0047 (≈ 0.00787 µM) |  |  |  | 
